One series relates to Staphylococcus aureus. The experiment in a line: Antibacterial activity against Staphylococcus aureus ATCC 29213 after 18 to 24 hrs by broth microdilution method. Format: functional. A digest of the protocol: (§1)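 CLSI broth microdilution in Mueller Hinton broth, with inoculum from 24 h Mueller Hinton agar subcultures, final about 5 10^5 cfu/mL. Compounds were dissolved in DMSO and tested as twofold dilutions in wells. Plates were incubated at 35 °C for 18–24 h. MIC was read as the lowest concentration completely inhibiting visible growth. Ciprofloxacin was the reference.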
Background: Dilution methods test growth across graded concentrations, often in twofold steps.

The test system of another series is Enterococcus faecalis. The experiment in a line: Antibacterial activity against Enterococcus faecalis ATCC 29212 after 18 to 24 hrs by broth microdilution method. Format: functional. Put shortly: as §1
Another series deals with Candida albicans. The experiment in a line: Anti-fungal activity against Candida albicans ATCC 90028 after 48 hrs by broth microdilution method. In kind it is functional. Conditions: ATCC 90028, 48 h. Put shortly:
(§2)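 CLSI broth microdilution in RPMI 1640 (with glutamine, without bicarbonate) buffered to pH 7.0 with MOPS. Inoculum was prepared from 24 h Sabouraud dextrose agar subcultures, final 0.5 to 2.5 10^3 cfu/mL. Twofold dilutions were made from DMSO stocks. Incubated 35 °C for 48 h. MIC was the lowest concentration with no visible growth; for the fluconazole reference, MIC was taken at about 80% growth inhibition versus control.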

For another series, the system named is Candida parapsilosis. The experiment in a line: Anti-fungal activity against Candida parapsilosis ATCC 90018 after 48 hrs by broth microdilution method. Format: functional. Conditions: Lodderomyces parapsilosis, ATCC 90018, 48 h. A digest of the protocol:
as §2

In the next series the test system is Pseudomonas aeruginosa. Description: Antibacterial activity against Pseudomonas aeruginosa ATCC 27853 after 18 to 24 hrs by broth microdilution method. Format: functional. A digest of the protocol: as §1
In another series the test system is Pichia kudriavzevii. The experiment in a line: Anti-fungal activity against Candida krusei ATCC 6258 after 48 hrs by broth microdilution method. In kind it is functional. Conditions: ATCC 6258, 48 h. Put shortly:
as §2

In the next series the test system is Escherichia coli. Description: Antibacterial activity against Escherichia coli ATCC 25922 after 18 to 24 hrs by broth microdilution method. In kind it is functional. Put shortly:
as §1

The subject of a further series is Nakaseomyces glabratus. The experiment in a line: Anti-fungal activity against drug-resistant Candida glabrata after 48 hrs by broth microdilution method. Format: functional. A digest of the protocol:
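Clinical resistant C. glabrata isolate, stored frozen in glycerol and subcultured twice on Sabouraud dextrose agar. CLSI broth microdilution in RPMI 1640 (glutamine, no bicarbonate) buffered to pH 7.0 with MOPS. Inoculum from 24 h subcultures, final 0.5 to 2.5 x10^3 cfu/mL. DMSO-dissolved compounds in twofold dilutions, 35 C for 48 h. MIC is the lowest concentration giving complete visual growth inhibition; fluconazole reference read at about 80% inhibition.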

A short description of series [1]: Cytotoxicity against human U937 cells assessed as cell viability at 10 to 100 ug/ml after 48 hrs by MTT assay relative to control. In kind it is cell-based, U-937. As to conditions: read-out: Activity. Put shortly: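 U937 human monocytic cells, 4 10^3 per well in RPMI-1640 with 10% FBS, L-glutamine, penicillin and streptomycin, at 37 °C and 5% CO2. Compounds in DMSO were added at five final concentrations for 48 h, in triplicate. MTT was added for 4 h, formazan was dissolved overnight in SDS/23% DMF, and OD was read at 570 nm. Results are % reduction in viable cells versus control.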

Converted amounts (≈) assume the structure as drawn. A value given as a limit tells only on which side of the number the result lay.

What is called MIC is the least concentration at which growth counts as inhibited. For the compound `OC(Cn1ccnc1)c1ccccc1` (configuration not stated), the MIC against Staphylococcus aureus turned out to be 1020 µg/mL (≈ 5440 µM); against Enterococcus faecalis, 512 µg/mL (≈ 2720 µM); with Candida albicans, 256 µg/mL (≈ 1360 µM); against Candida parapsilosis, 256 µg/mL (≈ 1360 µM); with Pseudomonas aeruginosa it was 512 µg/mL (≈ 2720 µM); in the series with Pichia kudriavzevii, 256 µg/mL (≈ 1360 µM). 512 µg/mL (≈ 2720 µM) was the least that counted as inhibitory in the series with Escherichia coli (MIC).
With `OC(Cn1ccnc1)c1ccc(Cl)cc1` (configuration not stated), the MIC against Staphylococcus aureus is 64 µg/mL (≈ 287 µM); against Enterococcus faecalis, 128 µg/mL (≈ 575 µM); against Candida albicans, 128 µg/mL (≈ 575 µM); in the series with Candida parapsilosis, 128 µg/mL (≈ 575 µM); in the series with Pseudomonas aeruginosa, 256 µg/mL (≈ 1150 µM); in the series with Pichia kudriavzevii, 256 µg/mL (≈ 1150 µM). This compound yielded an MIC against Escherichia coli of 256 µg/mL (≈ 1150 µM).
`CC(=O)OC(Cn1ccnc1)c1ccccc1.Cl` (configuration not stated): the minimum inhibitory concentration (MIC) against Staphylococcus aureus came out at 1020 µg/mL; against Enterococcus faecalis, 256 µg/mL; in the series on Candida albicans it was 128 µg/mL; against Candida parapsilosis it was 64 µg/mL; against Pseudomonas aeruginosa it was 256 µg/mL; in the series with Pichia kudriavzevii, 128 µg/mL. The same compound gave an MIC with Escherichia coli of 512 µg/mL.
As for `CCCC(CCC)C(=O)OC(Cn1ccnc1)c1ccc(Cl)cc1.Cl` (configuration not stated), the MIC was 1020 µg/mL against Staphylococcus aureus; 32 µg/mL with Enterococcus faecalis; 128 µg/mL with Candida albicans; 64 µg/mL in the series on Candida parapsilosis; 256 µg/mL against Pseudomonas aeruginosa; 64 µg/mL with Pichia kudriavzevii. The compound further yielded an MIC in the series with Escherichia coli of 512 µg/mL.
As for `CC(=O)CCC(=O)OC(Cn1ccnc1)c1ccc(Cl)cc1.Cl` (configuration not stated), the MIC against Staphylococcus aureus amounted to 512 µg/mL; with Enterococcus faecalis, 256 µg/mL; in the series with Candida albicans, 64 µg/mL; in the series with Candida parapsilosis, 16 µg/mL; against Pseudomonas aeruginosa, 256 µg/mL; against Pichia kudriavzevii it was 32 µg/mL. Moreover, the MIC with Escherichia coli came out at 512 µg/mL.
Take `Cl.O=C(Cc1ccccc1)OC(Cn1ccnc1)c1ccccc1` (configuration not stated): the MIC stood at 128 µg/mL with Staphylococcus aureus; 64 µg/mL in the series with Enterococcus faecalis; 64 µg/mL in the series with Candida albicans; 32 µg/mL against Candida parapsilosis; 128 µg/mL with Pseudomonas aeruginosa; 128 µg/mL against Pichia kudriavzevii. This compound also yielded an MIC against Escherichia coli of 512 µg/mL.
On to `CC(=O)CCC(=O)OC(Cn1ccnc1)c1ccccc1.Cl` (configuration not stated), for which the MIC was 512 µg/mL in the series on Staphylococcus aureus; 128 µg/mL against Enterococcus faecalis; 256 µg/mL with Candida albicans; 256 µg/mL in the series on Candida parapsilosis; 256 µg/mL with Pseudomonas aeruginosa; 256 µg/mL in the series with Pichia kudriavzevii. The compound also returned an MIC with Escherichia coli of 512 µg/mL.
`CCC(=O)OC(Cn1ccnc1)c1ccccc1.Cl` (configuration not stated): the MIC turned out to be 1020 µg/mL against Staphylococcus aureus; 128 µg/mL in the series with Enterococcus faecalis; 64 µg/mL against Candida albicans; 8 µg/mL with Candida parapsilosis; 256 µg/mL against Pseudomonas aeruginosa; 32 µg/mL against Pichia kudriavzevii. In the series on Escherichia coli, this compound yielded an MIC of 512 µg/mL.
For `Cl.O=C(CCC(=O)c1ccccc1)OC(Cn1ccnc1)c1ccccc1` (configuration not stated), the MIC stood at 128 µg/mL in the series with Staphylococcus aureus; 64 µg/mL against Enterococcus faecalis; 16 µg/mL with Candida albicans; 32 µg/mL against Candida parapsilosis; 256 µg/mL in the series with Pseudomonas aeruginosa; 128 µg/mL against Pichia kudriavzevii. In the series on Escherichia coli, this compound showed an MIC of 512 µg/mL.
For `C/C=C/C=C/C(=O)OC(Cn1ccnc1)c1ccccc1.Cl` (configuration not stated), the MIC worked out at 512 µg/mL in the series on Staphylococcus aureus; 64 µg/mL in the series with Enterococcus faecalis; 32 µg/mL in the series with Candida albicans; 8 µg/mL against Candida parapsilosis; 256 µg/mL with Pseudomonas aeruginosa; 32 µg/mL against Pichia kudriavzevii. In addition, in the series with Escherichia coli, 512 µg/mL was the least that counted as inhibitory (MIC).
For the compound `CCCC(=O)OC(Cn1ccnc1)c1ccccc1.Cl` (configuration not stated), the MIC against Staphylococcus aureus was 512 µg/mL; against Enterococcus faecalis, 128 µg/mL; against Candida albicans it was 64 µg/mL; against Candida parapsilosis, 16 µg/mL; against Pseudomonas aeruginosa, 256 µg/mL; with Pichia kudriavzevii, 32 µg/mL. This compound showed an MIC in the series with Escherichia coli of 512 µg/mL.
Regarding `CCCCC(=O)OC(Cn1ccnc1)c1ccccc1.Cl` (configuration not stated), the MIC in the series on Staphylococcus aureus worked out at 256 µg/mL; against Enterococcus faecalis it was 128 µg/mL; against Candida albicans it was 8 µg/mL; against Candida parapsilosis it was 8 µg/mL; with Pseudomonas aeruginosa, 256 µg/mL; with Nakaseomyces glabratus, 32 µg/mL. The MIC was 32 µg/mL with Pichia kudriavzevii and 512 µg/mL in the series on Escherichia coli.
With `Cl.O=C(OC(Cn1ccnc1)c1ccccc1)C1CCCCC1` (configuration not stated), the MIC against Staphylococcus aureus worked out at 64 µg/mL; with Enterococcus faecalis it was 32 µg/mL; against Candida albicans, 16 µg/mL; in the series with Candida parapsilosis, 16 µg/mL; with Pseudomonas aeruginosa it was 256 µg/mL; against Pichia kudriavzevii it was 128 µg/mL. In the series with Escherichia coli, this compound had an MIC of 512 µg/mL.
`Cl.O=C(OC(Cn1ccnc1)c1ccccc1)c1ccccc1` (configuration not stated): the MIC is 64 µg/mL in the series on Staphylococcus aureus; 64 µg/mL in the series with Enterococcus faecalis; 32 µg/mL against Candida albicans; 32 µg/mL against Candida parapsilosis; 256 µg/mL with Pseudomonas aeruginosa; over 32 µg/mL against Nakaseomyces glabratus. Besides, the MIC against Pichia kudriavzevii turned out to be 64 µg/mL; against Escherichia coli it was 256 µg/mL.
`Cl.O=C(OC(Cn1ccnc1)c1ccc(Cl)cc1)c1ccccc1` (configuration not stated): the viability at 48 h in series [1] lay within 70 to 80%. For the same compound, the MIC against Staphylococcus aureus is 128 µg/mL; in the series on Enterococcus faecalis, 512 µg/mL; against Candida albicans, 4 µg/mL; in the series on Candida parapsilosis, 2 µg/mL; against Pseudomonas aeruginosa, 256 µg/mL; in the series on Nakaseomyces glabratus it was 16 µg/mL. Further, the MIC stood at 32 µg/mL with Pichia kudriavzevii and 512 µg/mL in the series on Escherichia coli.
For `Cl.O=C(/C=C/c1ccccc1)OC(Cn1ccnc1)c1ccc(Cl)cc1` (configuration not stated), the viability at 48 h in series [1] was 70 to 80%. Also, the MIC against Staphylococcus aureus was determined as 1020 µg/mL; against Enterococcus faecalis it was 256 µg/mL; with Candida albicans, 4 µg/mL; with Candida parapsilosis it was 2 µg/mL; in the series with Pseudomonas aeruginosa, 256 µg/mL; in the series on Nakaseomyces glabratus it was 2 µg/mL. The results for the MIC in the series with Pichia kudriavzevii and against Escherichia coli were 16 µg/mL and 512 µg/mL, respectively.
As to `CC(C)CC(=O)OC(Cn1ccnc1)c1ccccc1.Cl` (configuration not stated), the MIC is 256 µg/mL against Staphylococcus aureus; 128 µg/mL against Enterococcus faecalis; 2 µg/mL with Candida albicans; 2 µg/mL in the series on Candida parapsilosis; 256 µg/mL in the series with Pseudomonas aeruginosa; over 32 µg/mL against Nakaseomyces glabratus. Also, the MIC in the series on Pichia kudriavzevii amounted to 32 µg/mL; in the series with Escherichia coli, 512 µg/mL.
Consider `CC(=O)OC(Cn1ccnc1)c1ccc(Cl)cc1.Cl` (configuration not stated), for which the MIC was 256 µg/mL against Staphylococcus aureus; 256 µg/mL against Enterococcus faecalis; 64 µg/mL against Candida albicans; 8 µg/mL in the series with Candida parapsilosis; 256 µg/mL in the series with Pseudomonas aeruginosa; 32 µg/mL against Pichia kudriavzevii. Besides, the MIC in the series on Escherichia coli was found to be 512 µg/mL.
As to `CCCC(CCC)C(=O)OC(Cn1ccnc1)c1ccccc1.Cl` (configuration not stated), the MIC is 16 µg/mL with Staphylococcus aureus; 32 µg/mL against Enterococcus faecalis; 32 µg/mL with Candida albicans; 32 µg/mL against Candida parapsilosis; 256 µg/mL against Pseudomonas aeruginosa; over 32 µg/mL against Nakaseomyces glabratus. Besides, the MIC amounted to 32 µg/mL in the series with Pichia kudriavzevii and 512 µg/mL against Escherichia coli.
Consider `Cl.O=C(CCCc1ccccc1)OC(Cn1ccnc1)c1ccccc1` (configuration not stated), for which the minimum inhibitory concentration (MIC) in the series on Staphylococcus aureus was 8 µg/mL; in the series on Enterococcus faecalis, 128 µg/mL; against Candida albicans, 4 µg/mL; in the series with Candida parapsilosis, 4 µg/mL; with Pseudomonas aeruginosa it was 256 µg/mL; with Nakaseomyces glabratus it was over 32 µg/mL. The values for the MIC in the series on Pichia kudriavzevii and against Escherichia coli were 32 µg/mL and 1020 µg/mL, respectively.
In the case of `O=C(O)c1cn(C2CC2)c2cc(N3CCNCC3)c(F)cc2c1=O` [CIPROFLOXACIN], the MIC turned out to be 0.5 µg/mL (≈ 1.51 µM) in the series with Staphylococcus aureus, 1.5 µg/mL (≈ 4.53 µM) with Enterococcus faecalis, 1.5 µg/mL (≈ 4.53 µM) in the series on Pseudomonas aeruginosa and 0.005 µg/mL (≈ 0.0151 µM) in the series with Escherichia coli.
In the case of `OC(Cn1cncn1)(Cn1cncn1)c1ccc(F)cc1F` [FLUCONAZOLE], the MIC in the series with Candida albicans came out at 0.25 µg/mL (≈ 0.816 µM); against Candida parapsilosis, 0.25 µg/mL (≈ 0.816 µM); with Nakaseomyces glabratus, 32 µg/mL (≈ 104 µM); in the series with Pichia kudriavzevii, 16 µg/mL (≈ 52.2 µM).

Values taken from ChEMBL document CHEMBL4049392, “New azole derivatives showing antimicrobial effects and their mechanism of antifungal activity by molecular modeling studies” (Eur J Med Chem, 2017).
